pIC50: −log10 of the molar value.

This note sets out measurements from ChEMBL document CHEMBL1132860 (Bioorg Med Chem Lett, 2000).

For test [1], the target named is T1, Alpha-2A adrenergic receptor (Homo sapiens, UniProt P08913).
T1 sequence (P08913 whole entry): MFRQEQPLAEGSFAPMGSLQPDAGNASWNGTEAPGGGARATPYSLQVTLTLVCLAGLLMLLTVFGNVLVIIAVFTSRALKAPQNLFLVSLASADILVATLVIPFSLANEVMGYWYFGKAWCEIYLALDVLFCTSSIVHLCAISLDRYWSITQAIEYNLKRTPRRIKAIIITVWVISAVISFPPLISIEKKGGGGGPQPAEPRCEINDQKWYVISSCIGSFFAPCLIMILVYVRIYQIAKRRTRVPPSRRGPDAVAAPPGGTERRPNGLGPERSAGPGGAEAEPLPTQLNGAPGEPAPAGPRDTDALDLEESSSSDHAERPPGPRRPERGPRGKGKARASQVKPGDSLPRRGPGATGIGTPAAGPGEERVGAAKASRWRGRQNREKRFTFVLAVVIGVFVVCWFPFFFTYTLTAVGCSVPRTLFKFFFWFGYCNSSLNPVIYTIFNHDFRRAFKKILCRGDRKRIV
Put plainly: Binding affinity at human Alpha-2A adrenergic receptor in CHO cells by [3H]rauwolscine (1 nM) displacement. It counts as cell-based. The method in brief:
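Membranes from CHO cells stably expressing the human receptor, with 1 nM [3H]rauwolscine as radioligand. Nonspecific binding was defined with 1 μM oxymethazoline. Compounds were tested over 10^-5 to 10^-11. Inhibition curves were fitted as sigmoids by non-linear regression using polynomials, and pIC50 (−log IC50) was read from the curves.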

In test [2] the target is T2, Alpha-2B adrenergic receptor (Homo sapiens, UniProt P18089).
T2 sequence (P18089 whole entry): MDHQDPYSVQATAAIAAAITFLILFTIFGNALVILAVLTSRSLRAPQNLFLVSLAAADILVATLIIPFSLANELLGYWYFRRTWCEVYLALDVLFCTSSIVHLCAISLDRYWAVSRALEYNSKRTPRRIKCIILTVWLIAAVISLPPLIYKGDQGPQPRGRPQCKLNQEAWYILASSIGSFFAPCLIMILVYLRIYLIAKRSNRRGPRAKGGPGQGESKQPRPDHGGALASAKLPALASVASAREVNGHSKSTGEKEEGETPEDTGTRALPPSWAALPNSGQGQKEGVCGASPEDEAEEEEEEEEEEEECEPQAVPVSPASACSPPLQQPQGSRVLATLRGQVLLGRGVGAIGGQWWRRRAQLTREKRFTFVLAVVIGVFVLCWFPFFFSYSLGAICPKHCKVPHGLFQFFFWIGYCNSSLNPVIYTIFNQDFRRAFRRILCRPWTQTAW
The test is described as follows: Binding affinity at human Alpha-2B adrenergic receptor in CHO cells by [3H]rauwolscine (1 nM) displacement. It counts as cell-based.

For test [3], the target named is T3, Alpha-1A adrenergic receptor (Homo sapiens, UniProt P35348).
T3 sequence (P35348 whole entry): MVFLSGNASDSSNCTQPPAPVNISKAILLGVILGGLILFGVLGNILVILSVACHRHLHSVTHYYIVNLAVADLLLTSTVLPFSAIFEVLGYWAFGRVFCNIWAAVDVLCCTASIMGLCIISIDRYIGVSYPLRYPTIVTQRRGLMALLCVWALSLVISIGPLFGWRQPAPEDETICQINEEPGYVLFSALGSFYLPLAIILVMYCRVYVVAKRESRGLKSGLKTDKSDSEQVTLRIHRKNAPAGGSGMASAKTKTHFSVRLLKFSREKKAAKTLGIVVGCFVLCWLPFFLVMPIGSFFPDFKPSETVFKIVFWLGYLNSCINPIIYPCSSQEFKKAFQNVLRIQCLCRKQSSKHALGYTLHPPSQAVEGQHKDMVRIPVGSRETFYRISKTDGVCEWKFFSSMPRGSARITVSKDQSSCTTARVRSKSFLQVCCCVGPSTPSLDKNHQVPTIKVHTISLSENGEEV
The test is described as follows: Binding affinity at human Alpha-1A adrenergic receptor in CHO cells uby [3H]prazosin (0.25 nM) displacement. Format: cell-based.

For test [4], the target named is T4, Alpha-2C adrenergic receptor (Homo sapiens, UniProt P18825).
T4 sequence (P18825 whole entry): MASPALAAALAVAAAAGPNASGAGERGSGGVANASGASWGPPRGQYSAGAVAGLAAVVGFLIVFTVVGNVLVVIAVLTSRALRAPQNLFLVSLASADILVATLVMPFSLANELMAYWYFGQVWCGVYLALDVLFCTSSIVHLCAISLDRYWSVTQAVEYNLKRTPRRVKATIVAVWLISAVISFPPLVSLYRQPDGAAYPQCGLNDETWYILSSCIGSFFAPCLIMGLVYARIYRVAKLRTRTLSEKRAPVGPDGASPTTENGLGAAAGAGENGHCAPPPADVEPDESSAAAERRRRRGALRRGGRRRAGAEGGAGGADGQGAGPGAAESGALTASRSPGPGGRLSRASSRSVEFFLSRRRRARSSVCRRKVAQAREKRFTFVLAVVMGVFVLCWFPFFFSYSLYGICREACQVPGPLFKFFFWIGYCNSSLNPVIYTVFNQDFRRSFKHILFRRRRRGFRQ
Put plainly: biochemical. It counts as cell-based, CHO.

Test [5] has as its system Rattus norvegicus. The test is described as follows: Inhibition of Xylazine (15 mg/kg i.v.) induced loss of righting reflex in rats following i.v. administration. More on the design: unit not given here. Format: functional.
Test [6] deals with Rattus norvegicus. Put plainly: Inhibition of clonidine (0.04 mg/kg) induced anti diarrhoeal effects in rats following s.c. administration. On the set-up: unit not given here. Format: functional.

By pIC50 is commonly meant the negative decadic logarithm of the IC50, by convention in mol/L. With `COc1cccn2c(=O)c(CCN3CCc4oc5ccccc5c4C3)c(C)nc12`, the pIC50 is 9.53 in test [1], 8.69 in test [2], 6.94 in test [3] and 9.15 in test [4]. Also, the Activity with Rattus norvegicus [5] and in the test with Rattus norvegicus [6] was 0.63 throughout.
As for `Cc1nc2c(Cl)cc(C(F)(F)F)cn2c(=O)c1CCN1CCc2oc3ccccc3c2C1`, the pIC50 was 8.93 in test [1], 8.71 in test [2] and 5.23 in test [3].
As to `Cc1nc2c(O)cccn2c(=O)c1CCN1CCc2oc3ccccc3c2C1`, the negative-log IC50 (pIC50) in test [1] was 9.16; in test [2] it was 8.76; in test [3], 6.61; in test [4], 8.79. Besides, the Activity with Rattus norvegicus [5] was 5; with Rattus norvegicus [6] it was 2.5.
`Cc1nc2cccc(C)n2c(=O)c1CCN1CCc2oc3ccccc3c2C1`: the pIC50 in test [1] was 9.54; in test [2] it was 8.83; in test [3], 6.40; in test [4] it was 8.97. For the same compound, the figures for the Activity in the test on Rattus norvegicus [5] and in the test with Rattus norvegicus [6] were 0.63 and 2.5, respectively.
Consider `Cc1ccn2c(=O)c(CCN3CCc4oc5ccccc5c4C3)c(C)nc2c1`, for which the pIC50 is 9.35 in test [1], 8.59 in test [2], 6.95 in test [3] and 8.92 in test [4]. Further, the Activity is on record as 0.63 in the test with Rattus norvegicus [5] and 2.5 with Rattus norvegicus [6].
In the case of `Cc1nc2ccc(Br)cn2c(=O)c1CCN1CCc2oc3ccccc3c2C1`, the negative-log IC50 (pIC50) in test [1] is 9.45; in test [2] it was 8.87; in test [3], 6.05; in test [4], 9.16. In addition, the values for the Activity in the test with Rattus norvegicus [5] and in the test on Rattus norvegicus [6] were 0.16 and 2.5, respectively.
In the case of `Cc1nc2ccccn2c(=O)c1CCN1CCc2sc3ccccc3c2C1`, the pIC50 in test [1] was 8.76; in test [2], 7.94; in test [3], 6.67; in test [4], 7.85. Also, the values for the Activity with Rattus norvegicus [5] and in the test on Rattus norvegicus [6] were 2.5 and 10, respectively.
As to `Cc1nc2c(C)cccn2c(=O)c1CCN1CCc2oc3ccccc3c2C1`, the negative logarithm of the IC50 (pIC50) in test [1] is 9.22; in test [2] it was 8.67; in test [3], 6.16; in test [4], 8.88. For the same compound, the Activity in the test on Rattus norvegicus [5] was 10; with Rattus norvegicus [6] it was 2.5.
As to `Cc1nc2ccccn2c(=O)c1CCCN1CCc2oc3ccccc3c2C1`, the pIC50 in test [1] was 7.99; in test [2], 7.97; in test [3] it was 6.09; in test [4], 8.18. Further, the Activity is given as greater than 10 in the test on Rattus norvegicus [5] and greater than 2.5 with Rattus norvegicus [6].
For `Cc1nc2ccccn2c(=O)c1CCN1CCc2oc3ccc(Cl)cc3c2C1`, the negative-log IC50 (pIC50) in test [1] was 8.41; in test [2], 7.10; in test [4], 7.56. Moreover, the Activity in the test with Rattus norvegicus [5] is on record as 10; in the test on Rattus norvegicus [6], greater than 2.5.
Take `CN1CCN2c3ncccc3Cc3ccccc3C2C1` (stereo not drawn) [MIRTAZAPINE]: the pIC50 in test [4] was 6.70. The Activity in the test on Rattus norvegicus [5] was 2.5; in the test on Rattus norvegicus [6], greater than 10.
For the compound `Cc1cc(C)n2c(=O)c(CCN3CCc4oc5ccccc5c4C3)c(C)nc2c1`, the negative-log IC50 (pIC50) in test [1] is 9.47; in test [2] it was 8.58; in test [3], 6.62; in test [4], 9.07. Further, the figures for the Activity in the test with Rattus norvegicus [5] and with Rattus norvegicus [6] were greater than 10 and greater than 2.5, respectively.
Turning to `Cc1nc2ccc(Cl)cn2c(=O)c1CCN1CCc2oc3ccccc3c2C1`, the negative-log IC50 (pIC50) is 9.67 in test [1], 9.02 in test [2], 6.14 in test [3] and 9.14 in test [4]. For the same compound, the figures for the Activity in the test on Rattus norvegicus [5] and with Rattus norvegicus [6] were 0.04 and 0.63, respectively.
With `c1ccc2c(c1)OCC(C1=NCCN1)O2` (stereo not drawn) [IDAZOXAN], the Activity in the test on Rattus norvegicus [5] and with Rattus norvegicus [6] was 0.63 each time.
Take `COc1cc2nc(C)c(CCN3CCc4oc5ccccc5c4C3)c(=O)n2cc1OC`: the negative logarithm of the IC50 (pIC50) in test [1] was 8.45; in test [2], 6.71; in test [3], 5.28; in test [4], 7.24. Moreover, the Activity was greater than 10 with Rattus norvegicus [5] and greater than 0.63 in the test on Rattus norvegicus [6].
Consider `Cc1nc2ccc(I)cn2c(=O)c1CCN1CCc2oc3ccccc3c2C1`, for which the pIC50 in test [1] was 9.62; in test [2], 8.68; in test [3], 6.32; in test [4] it was 9.21. The Activity in the test with Rattus norvegicus [5] is listed as 10; in the test with Rattus norvegicus [6], greater than 2.5.
Turning to `Cc1ccc2nc(C)c(CCN3CCc4oc5ccccc5c4C3)c(=O)n2c1`, the negative-log IC50 (pIC50) was 9.46 in test [1], 8.81 in test [2], 6.54 in test [3] and 8.89 in test [4]. Also, the Activity with Rattus norvegicus [5] was found to be 0.16; in the test on Rattus norvegicus [6], 0.63.
Take `Cc1nc2c(Cl)cc(Cl)cn2c(=O)c1CCN1CCc2oc3ccccc3c2C1`: the pIC50 was 9.23 in test [1] and 5.59 in test [3]. Also, the Activity in the test with Rattus norvegicus [5] is listed as greater than 10; with Rattus norvegicus [6], greater than 2.5.
As for `O=c1c(CCN2CCc3oc4ccccc4c3C2)c(Cc2ccccc2)nc2ccccn12`, the pIC50 was 8.66 in test [1], 8.38 in test [2], 6.69 in test [3] and 8.57 in test [4]. Besides, the Activity with Rattus norvegicus [5] is reported as greater than 10; in the test on Rattus norvegicus [6] it was greater than 2.5.
For the compound `Cc1nc2ccccn2c(=O)c1CCN1CCc2oc3c(Cl)cccc3c2C1`, the negative-log IC50 (pIC50) in test [1] is 9.05; in test [2] it was 8.36; in test [3], 6.55; in test [4], 8.65. In addition, the figures for the Activity with Rattus norvegicus [5] and in the test on Rattus norvegicus [6] were 2.5 and 0.63, respectively.
Turning to `Cc1nc2ccccn2c(=O)c1CCN1CCc2oc3ccccc3c2C1` [LUSAPERIDONE], the pIC50 in test [1] was 9.26; in test [2], 8.59; in test [3], 6.46; in test [4] it was 8.77. The Activity in the test with Rattus norvegicus [5] was found to be 0.04; with Rattus norvegicus [6], 0.31.
